Several values for one entry are separate records, joined by “and”; a condition that tells them apart may be missing. Identical values can stand only once.
System: patients with relapsed and/or refractory MDS, CMML, or AML
Assay: Safety: adverse events, dose-limiting toxicities and deaths
Assay type: in vivo, human
Outline: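 Open-label, multicenter part 1 in adults with relapsed/refractory MDS, CMML or secondary AML. The 300 mg dose-expansion cohort took the test compound orally once daily with water only, at about the same time (±4 h), on every day of 28-day cycles. Deaths were split into ⩽30 days or >30 days after the last dose. The analysis covered all patients given at least one dose.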

CC(=O)N1CCC(Nc2cc(C(=O)NC[C@H](O)CN3CCc4ccccc4C3)ncn2)CC1 [GSK3326595]
Died (during the study) (300 mg, n = 17): 14 (82%) n (%) | GSK3326595-related TEAE: AE leading to study treatment withdrawn (300 mg, n = 17): 2 (12) n (%) | GSK3326595-related TEAE: Anemia (300 mg, n = 17): 2 (12) n (%) | GSK3326595-related TEAE: Any SAE (300 mg, n = 17): 3 (18) n (%) | GSK3326595-related TEAE: Any TEAEs (300 mg, n = 17): 13 (76) n (%) | GSK3326595-related TEAE: Any grade 3/4 TEAE (300 mg, n = 17): 8 (47%) n (%) and 8 (47) n (%) | GSK3326595-related TEAE: Decreased appetite (300 mg, n = 17): 3 (18) n (%) | GSK3326595-related TEAE: Decreased platelet count (300 mg, n = 17): 5 (29) n (%) | GSK3326595-related TEAE: Dysgeusia (300 mg, n = 17): 4 (24) n (%) | GSK3326595-related TEAE: Fatal SAE (300 mg, n = 17): 1 (6) n (%) | GSK3326595-related TEAE: Fatigue (300 mg, n = 17): 2 (12) n (%) | GSK3326595-related TEAE: Nausea (300 mg, n = 17): 4 (24) n (%) | GSK3326595-related TEAE: Neutrophil count decreased (300 mg, n = 17): 2 (12) n (%) | GSK3326595-related TEAE: Thrombocytopenia (300 mg, n = 17): 2 (12) n (%) | TEAE: AE leading to dose interruption (300 mg, n = 17): 10 (59) n (%) | TEAE: AE leading to dose reduction (300 mg, n = 17): 1 (6) n (%) | TEAE: AE leading to study treatment withdrawn (300 mg, n = 17): 3 (18) n (%) | TEAE: Anemia (300 mg, n = 17): 7 (41) n (%) | TEAE: Any AE (300 mg, n = 17): 17 (100) n (%) | TEAE: Any SAE (300 mg, n = 17): 12 (71) n (%) | TEAE: Decreased appetite (300 mg, n = 17): 4 (24) n (%) | TEAE: Decreased platelet count (300 mg, n = 17): 8 (47) n (%) | TEAE: Diarrhea (300 mg, n = 17): 7 (41) n (%) | TEAE: Dysgeusia (300 mg, n = 17): 7 (41) n (%) | TEAE: Dyspnea (300 mg, n = 17): 6 (35) n (%) | TEAE: Fatal SAE (300 mg, n = 17): 5 (29%) n (%) and 5 (29) n (%) | TEAE: Fatigue (300 mg, n = 17): 6 (35) n (%) | TEAE: Nausea (300 mg, n = 17): 5 (29) n (%) | Died (during the study) (400 mg, n = 13): 11 (85%) n (%) | GSK3326595-related TEAE: AE leading to study treatment withdrawn (400 mg, n = 13): 0 n (%) | GSK3326595-related TEAE: Anemia (400 mg, n = 13): 1 (8) n (%) | GSK3326595-related TEAE: Any SAE (400 mg, n = 13): 3 (23) n (%) | GSK3326595-related TEAE: Any TEAEs (400 mg, n = 13): 9 (69) n (%) | GSK3326595-related TEAE: Any grade 3/4 TEAE (400 mg, n = 13): 5 (38%) n (%) and 5 (38) n (%) | GSK3326595-related TEAE: Decreased appetite (400 mg, n = 13): 1 (8) n (%) | GSK3326595-related TEAE: Decreased platelet count (400 mg, n = 13): 3 (23) n (%) | GSK3326595-related TEAE: Dysgeusia (400 mg, n = 13): 3 (23) n (%) | GSK3326595-related TEAE: Fatal SAE (400 mg, n = 13): 0 n (%) | GSK3326595-related TEAE: Fatigue (400 mg, n = 13): 4 (31) n (%) | GSK3326595-related TEAE: Nausea (400 mg, n = 13): 2 (15) n (%) | GSK3326595-related TEAE: Neutrophil count decreased (400 mg, n = 13): 2 (15) n (%) | GSK3326595-related TEAE: Thrombocytopenia (400 mg, n = 13): 1 (8) n (%) | TEAE: AE leading to dose interruption (400 mg, n = 13): 10 (77) n (%) | TEAE: AE leading to dose reduction (400 mg, n = 13): 5 (38) n (%) | TEAE: AE leading to study treatment withdrawn (400 mg, n = 13): 4 (31) n (%) | TEAE: Anemia (400 mg, n = 13): 3 (23) n (%) | TEAE: Any AE (400 mg, n = 13): 13 (100) n (%) | TEAE: Any SAE (400 mg, n = 13): 11 (85) n (%) | TEAE: Decreased appetite (400 mg, n = 13): 5 (38) n (%) | TEAE: Decreased platelet count (400 mg, n = 13): 4 (31) n (%) | TEAE: Diarrhea (400 mg, n = 13): 6 (46) n (%) | TEAE: Dysgeusia (400 mg, n = 13): 3 (23) n (%) | TEAE: Dyspnea (400 mg, n = 13): 5 (38) n (%) | TEAE: Fatal SAE (400 mg, n = 13): 9 (69%) n (%) and 9 (69) n (%) | TEAE: Fatigue (400 mg, n = 13): 7 (54) n (%) | TEAE: Nausea (400 mg, n = 13): 4 (31) n (%) | Deaths >30 days from last dose of study treatment (number) (300-mg cohort): 6 | Deaths ⩽30 days from last dose of study treatment (number) (300-mg cohort): 8 | Deaths >30 days from last dose of study treatment (number) (400-mg cohort): 5 | Deaths ⩽30 days from last dose of study treatment (number) (400-mg cohort): 6 | Deaths >30 days from last dose of study treatment (Total, N = 30): 11 (37%) n (%) | Deaths ⩽30 days from last dose of study treatment (Total, N = 30): 47% | Died (during the study) (Total, N = 30): 25 (83%) n (%) | GSK3326595-related AE: decreased platelet count (Total, N = 30): 27% | GSK3326595-related AE: dysgeusia (Total, N = 30): 23% | GSK3326595-related AE: fatigue (Total, N = 30): 20% | GSK3326595-related AE: nausea (Total, N = 30): 20% | GSK3326595-related TEAE with maximum grade of 3 or 4: decreased neutrophil count (Total, N = 30): 4 (13%) n (%) | GSK3326595-related TEAE with maximum grade of 3 or 4: decreased platelet count (Total, N = 30): 6 (20%) n (%) | GSK3326595-related TEAE with maximum grade of 3 or 4: thrombocytopenia (Total, N = 30): 3 (10%) n (%) | GSK3326595-related TEAE: AE leading to study treatment withdrawn (Total, N = 30): 2 (7) n (%) | GSK3326595-related TEAE: Anemia (Total, N = 30): 3 (10%) n (%) and 3 (10) n (%) | GSK3326595-related TEAE: Any SAE (Total, N = 30): 6 (20%) n (%) and 6 (20) n (%) | GSK3326595-related TEAE: Any TEAEs (Total, N = 30): 22 (73) n (%) | GSK3326595-related TEAE: Any grade 3/4 TEAE (Total, N = 30): 13 (43) n (%) | GSK3326595-related TEAE: Decreased appetite (Total, N = 30): 4 (13%) n (%) and 4 (13) n (%) | GSK3326595-related TEAE: Decreased platelet count (Total, N = 30): 8 (27%) n (%) and 8 (27) n (%) | GSK3326595-related TEAE: Dysgeusia (Total, N = 30): 7 (23%) n (%) and 7 (23) n (%) | GSK3326595-related TEAE: Fatal SAE (Total, N = 30): 1 (3) n (%)
